In the library only some 4.7% were active in any assay of this set; here they are far more common.
AHR act – human AHR activation. P35869. AHR-responsive luciferase reporter cells, luminescence. activation, % at 5 µM. 320,000 tested, 2.5% active; in the data active = activation above about 47%
FXN GAA850 act – activators of GAA850 frataxin (FXN) promoter; AID 540364; 360,000 tested, 0.56% active; HEK293 lucGAA850 FXN promoter luciferase reporter, 24 h; percent of 10 µM SAHA response; activation, % at 6 µM;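 active = activation above the average of all compounds screened plus 3 SD, cutoff fixed separately per campaign, cut at about 7.5% in these data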
m5-HT2A agonist – mouse HTR2A agonism via beta-arrestin recruitment; P35363; CHO-K1 mHTR2A beta-arrestin complementation, luminescence; percent of 30 µM serotonin response; AID 624169; 360,000 tested, 0.66% active; activation, % at 7.6 µM;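 active = activation above a run cutoff, the mean activation of all tested compounds plus 3 SD, cut at about 14% in these data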
MC4R antagonist – antagonists of human melanocortin 4 receptor (MC4R). P32245. MC4R-expressing cells, MTII-stimulated cAMP, LANCE TR-FRET. inhibition, % at 6.5 µM. 360,000 tested, 0.48% active. AID 540295;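 active = inhibition above its plate's cutoff, the mean of tested wells on that plate plus 3 SD, cut at about 29% in these data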
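Assay system: U2OS-MC4R stable cell line; Also added: Melanotan II; Technique: Eu-cAMP/anti-cAMP TR-FRET, emission 671 nm; Times: 30-min compound, 1-h challenge, 1-h detection, room temperature.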
MC4R ag barr – agonists of human melanocortin 4 receptor (MC4R) beta-arrestin | P32245 | U2OS MC4R beta-arrestin complementation, luminescence; percent of melanotan II response, DMSO zero | activation, % at 8.9 µM | 360,000 tested, 0.98% active;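 active = activation above a per-plate cutoff, the mean activation of sample wells on that plate plus 3 SD, cut at about 8% in these data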
MC4R barr conf – human MC4R beta-arrestin agonism confirmation; shares compounds with MC4R ag barr; U2OS MC4R beta-arrestin recruitment, luminescence; scaled DMSO 0%, Melanotan II 100%; activation, % at 8.9 µM; 2,400 tested, 31% active; AID 602192;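 active = mean activation across replicates above the hit cutoff set in the earlier primary screen, cut at about 8% in these data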
MOR-DOR barr ag – counter-screen for MC4R agonists: agonists of mu-delta opioid heterodimer; shares compounds with MC4R ag barr; U2OS PathHunter beta-arrestin, beta-gal luminescence; percent of deltorphin B response, DMSO zero; activation, % at 9.2 µM; 2,400 tested, 5.8% active; AID 602194;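 active = mean activation across replicates exceeds the hit threshold derived in the earlier primary screen, cut at about 18% in these data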
Target sequence (P35372 whole entry, looked up): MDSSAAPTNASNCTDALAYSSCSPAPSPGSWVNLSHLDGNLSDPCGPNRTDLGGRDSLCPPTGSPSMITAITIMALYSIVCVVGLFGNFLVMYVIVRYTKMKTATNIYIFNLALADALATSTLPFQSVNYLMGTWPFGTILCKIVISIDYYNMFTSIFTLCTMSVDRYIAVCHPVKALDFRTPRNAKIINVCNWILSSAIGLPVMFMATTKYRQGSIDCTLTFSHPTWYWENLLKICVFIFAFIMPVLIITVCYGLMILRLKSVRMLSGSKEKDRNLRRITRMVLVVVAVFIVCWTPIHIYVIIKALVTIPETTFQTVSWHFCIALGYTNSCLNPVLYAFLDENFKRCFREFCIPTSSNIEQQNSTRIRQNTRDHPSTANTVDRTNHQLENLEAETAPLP
Target sequence (P41143 whole entry, looked up): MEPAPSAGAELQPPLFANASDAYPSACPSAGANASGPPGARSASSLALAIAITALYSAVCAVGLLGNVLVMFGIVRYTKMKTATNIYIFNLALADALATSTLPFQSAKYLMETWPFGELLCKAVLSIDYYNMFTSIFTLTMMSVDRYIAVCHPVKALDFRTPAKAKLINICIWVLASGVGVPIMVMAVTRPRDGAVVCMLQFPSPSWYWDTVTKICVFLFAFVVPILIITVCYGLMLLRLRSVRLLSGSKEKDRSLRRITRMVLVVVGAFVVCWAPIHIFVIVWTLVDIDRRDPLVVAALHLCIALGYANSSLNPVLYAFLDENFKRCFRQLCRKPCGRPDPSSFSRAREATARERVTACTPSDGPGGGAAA
A number is an active result; n = inactive; x = not tested or not shown.

SMILES | AHR act | FXN GAA850 act | m5-HT2A agonist | MC4R antagonist | MC4R ag barr | MC4R barr conf | MOR-DOR barr ag
Cc1cccc2[nH]c3c(=O)n(CCN4CCNCC4)cnc3c12 | n | n | n | n | n | x | x
COc1cccc(N(C(=O)c2snc(C(N)=O)c2N)C(C(=O)NCC2CCCO2)c2ccc3ncccc3c2)c1 (stereo not drawn) | n | n | n | n | n | x | x
CC(C)(C)c1cc(NC(=O)C2(C)CCN2C(=O)C2(c3ccccc3)CC2)no1 (stereo not drawn) | x | n | n | n | n | x | x
CN1CCN(c2ccc(S(=O)(=O)N3CCOCC3)cc2NC(=O)CSCc2ccccc2)CC1 | n | n | n | n | n | x | x
C=CCn1c(-c2ccccc2)cc(SC)c(C#N)c1=O | n | n | n | n | 12 | n | n
O=C(Nc1ccccc1)Nc1cc(OCC(F)(F)F)cc(OCC(F)(F)F)c1 | x | n | n | n | 10.4 | n | n
c1ccc(COc2ncnc3c2ncn3CCCN2CCN(Cc3cccc4ccccc34)CC2)cc1 | x | n | n | n | 20 | 10 | n
COc1ccc(C(NC(=O)C2CCN(CCOc3ccc(Cl)cc3Cl)CC2)c2cccs2)cc1 (stereo not drawn) | x | n | n | n | 110.7 | 32.5 | n
Cn1c(N)c(C(=O)CSc2nc(C3CC3)n(-c3ccccc3)n2)c(=O)n(C)c1=O | n | n | n | n | n | x | x
COC(=O)[C@H](Cc1ccccc1)NC(=O)Cn1ccc(NC(=O)OCc2ccccc2)nc1=O | n | n | n | n | n | x | x
Cc1cc(-n2c(C)cc(C(=O)COc3cc(F)ccc3[N+](=O)[O-])c2C)no1 | n | n | n | n | n | x | x
NC(Cc1ccc(C(F)(F)F)cc1)c1csc(Nc2ccc(C(=O)NCc3ccco3)cn2)n1 (stereo not drawn) | x | n | n | n | 16 | 32 | n
O=C(Nc1ccc2oc(-c3ccncc3)nc2c1)c1ccc2c(c1)OCCO2 | n | n | n | n | 23 | 12 | n
COc1ccc(CN2CC(C(=O)NCCCN3CCN(Cc4ccccc4)CC3)CC2=O)cc1 (stereo not drawn) | n | n | n | n | n | x | x
N#Cc1ccccc1NC(=O)COC(=O)CN1C(=O)C2CCCCC2C1=O (stereo not drawn) | n | n | n | n | n | x | x
CCCCN(C=O)c1c(CC)nc2ccc(C(=O)NCc3ccc4c(c3)OCO4)cn12 | x | n | n | n | n | x | x
O=C(Nc1ccc2oc(-c3ccncc3)nc2c1)c1ccc2c(c1)OCO2 | n | n | n | n | n | x | x
COc1ccc(C(CNC(=O)c2ccc(OC)c(S(=O)(=O)N3CCCC3)c2)N2CCCC2)cc1 (stereo not drawn) | n | n | n | n | n | x | x
COc1ccc(-c2nc3c(Br)c(N)c(Br)cc3o2)cc1 | 49 | n | n | n | 11 | n | n
O=c1ccn([C@@H]2O[C@H](CNCc3ccc(-n4cccn4)cc3)[C@@H](O)[C@H]2O)c(=O)[nH]1 | x | n | n | n | n | x | x
CC(C)(C)c1ccc(C(=O)Nc2ccc(NC(=O)c3ccco3)cc2)cc1 | n | n | n | n | 25 | n | n
Clc1ccccc1C=NNc1ccccn1 | x | n | n | n | n | x | x
Cc1cc(C)c(OCCCn2ccnc2)c(C)c1 | x | n | n | n | n | x | x
C/C(=N\Nc1ccc(S(N)(=O)=O)cc1[N+](=O)[O-])c1ccc2c(c1)OCO2 | x | n | n | n | 13.1 | n | n
O=C(CSc1nc(-c2ccc(F)cc2)cs1)Nc1ccccn1 | n | n | n | n | 24 | n | n
SMILES | AHR act | FXN GAA850 act | m5-HT2A agonist | MC4R antagonist | MC4R ag barr | MC4R barr conf | MOR-DOR barr ag
Cc1cccc(-c2noc(-c3csc([C@@H]4C[C@H](O)[C@@H](CO)O4)n3)n2)c1 | x | n | n | n | n | x | x
O=[N+]([O-])c1cccc(-c2ccc(CN3CCCCC3)o2)c1 | n | n | n | n | n | x | x
Cc1ccc(S(=O)(=O)SCCCSS(=O)(=O)c2ccc(C)cc2)cc1 | x | n | n | n | n | x | x
O=C(Nc1cccnc1)c1ccc(Cl)c(Cl)c1 | n | n | n | n | n | x | x
C/C(=N\Nc1nc2ccccc2[nH]1)c1ccc2c(c1)OCCO2 | 56 | n | n | n | 9.8 | n | n
O=C(NCCCCCCCN1CCCCCCC1)C(C1CCCCC1)C1CCCCC1 | x | n | n | n | n | x | x
COc1ccccc1C(=O)Nc1nc2ccc(S(C)(=O)=O)cc2s1 | n | n | n | n | 14 | n | n
CC(C)C[C@@H]1O[C@H](C(C)C)Cc2[nH][nH]c(=O)c21 | x | x | n | x | x | x | x
CCC(C(=O)OCC(=O)NC(=O)NC(C)(C)C)c1ccccc1 (stereo not drawn) | n | n | n | n | 9.7 | n | n
CCCCN(C(=O)NC(=O)C1=C(N2CCOCC2)/C(=C/c2ccccc2)CC1)S(C)(=O)=O | n | n | n | n | n | x | x
CCCCCCc1cc2cc(S(=O)(=O)c3ccc(C)cc3)c(=O)oc2cc1O | n | n | n | n | 22 | 9.6 | n
Cc1ccc(S(=O)(=O)NC(=O)NCCCCNC(=O)NS(=O)(=O)c2ccc(C)cc2)cc1 | n | n | n | n | n | x | x
C=CCOc1cccc(/C=N/NC(=O)CN2CCCCC2)c1 | n | n | n | n | n | x | x
Cc1csc(CN(C)C(=O)CC2C(=O)NCCN2Cc2ccc(Cl)c(F)c2)n1 (stereo not drawn) | n | n | n | n | n | x | x
COc1ccccc1N=c1oc2c(OC)cccc2cc1C(=O)NCc1ccco1 | n | n | n | n | 24.2 | n | 25.3
N=c1n(CCN2CCCCC2)c2ccccc2n1CC(=O)c1cccc([N+](=O)[O-])c1 | n | n | n | n | 11.2 | n | x
CCOC(=O)c1ccc(NC(=O)Nc2cc(C)on2)cc1 | n | n | n | n | 10.5 | n | n
O=c1[nH]c(CSc2nc(-c3ccc(F)cc3)cs2)nc2ccccc12 | n | n | n | n | 9.6 | n | n
O=C(Nc1ccc2c(c1)Cc1ccccc1-2)c1cc2ccccc2o1 | n | n | n | n | 13 | n | n
Cc1ccc2c(=O)n3c(nc2c1)C(C)NC(=O)c1cccnc1-3 (stereo not drawn) | x | n | n | n | n | x | x
C[C@@H]1CN([C@@H](C)CO)C(=O)c2cc(Br)cnc2O[C@H]1CN(C)C(=O)Nc1ccc2c(c1)OCO2 | x | n | n | n | n | x | x
COc1ccc(C(NC(=O)C2CCN(CCOc3ccc(Cl)cc3Cl)CC2)c2ccccc2C)cn1 (stereo not drawn) | x | n | n | n | 52.9 | 34.8 | n
Cc1ccc(C(=O)Nc2c(C)cc(-c3ccc(Cl)cc3)oc2=O)cc1 | n | n | n | n | 19 | n | n

Source: PubChem BioAssay
